# Assay results reported in PubChem BioAssay.
# The source made the active and inactive calls.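 Rule for the calls, unless noted: active = visually confirmed hit in the image check and inhibition above 20%; inconclusive = visually confirmed hit but inhibition not above 20%; inactive = no visual hit in the image check.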
# What was measured:
# [1] = inhibitors of TNFa-induced NFkB p65 translocation, primary screen, imaging, HUVEC, MLSMR starter and 10KST1 sets (AID 438;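 active = inhibition above 20% together with a positive visual image hit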;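 note: compound added about 3h40 before a 20 min TNFalpha stimulation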;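 for inhibition: signal is the nuclear over cytoplasmic p65 intensity ratio per well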); settings: HUVEC TNFa-induced p65 nuclear translocation; cell count: measured here: nuclei count (cytotoxicity indicator), at 2.08 µM; inhibition: at 2 µM, stronger effect = higher value, 0% TNFa-plus-vehicle, 100% no-TNFa wells
# [2] = reduction of polyQ htt aggregates in cells – imaging, exon1htt(103Q)mCFP cells, high-content imaging, primary screen (AID 483;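 active = visual image review flags a hit and inhibition of aggregation exceeds 20%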;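 note: compound exposure lasted 3 days before fixation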;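 for nuclei count: percent of the per-plate median nuclei count of sample wells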); settings: exon1htt(103Q)mCFP cell line, aggregate imaging, at 2 µM; inhibition of aggregation: stronger effect = higher value; nuclei count: measured here: cell count, toxicity
# [3] = endothelial E-selectin expression blockers – imaging, HUVEC, immunofluorescence, MLSMR starter and 10KST1 sets, primary screen (AID 487); settings: HUVEC TNFalpha-induced E-selectin immunofluorescence imaging, at 2 µM; inhibition: stronger effect = higher value; nuclei count: measured here: cell number, toxicity;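 for inhibition: signal is fraction of cell area covered by stained E-selectin grains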;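 for nuclei count: 100% = median nuclei count of all wells on the same plate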
# [4] = biological target: Voltage-gated potassium channel subunit beta-2 (Rattus norvegicus) (UniProt P62483); experiment: inhibitors of rat Kvbeta2 reductase activity – biochemical, NADPH fluorescence, primary screen (AID 622;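 active = fluorescence slope higher than the sample average by over 3 SD, cut at about -0.22 in these data, passing the limit was not always enough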;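 note: slope of raw intensity against log time taken from 70 to 1610 s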); settings: recombinant KvBeta, 4-cyanobenzaldehyde reduction, at 10 µM, stronger effect = higher value
# Chain of Voltage-gated potassium channel subunit beta-2 (Rattus norvegicus) (P62483 whole entry, looked up): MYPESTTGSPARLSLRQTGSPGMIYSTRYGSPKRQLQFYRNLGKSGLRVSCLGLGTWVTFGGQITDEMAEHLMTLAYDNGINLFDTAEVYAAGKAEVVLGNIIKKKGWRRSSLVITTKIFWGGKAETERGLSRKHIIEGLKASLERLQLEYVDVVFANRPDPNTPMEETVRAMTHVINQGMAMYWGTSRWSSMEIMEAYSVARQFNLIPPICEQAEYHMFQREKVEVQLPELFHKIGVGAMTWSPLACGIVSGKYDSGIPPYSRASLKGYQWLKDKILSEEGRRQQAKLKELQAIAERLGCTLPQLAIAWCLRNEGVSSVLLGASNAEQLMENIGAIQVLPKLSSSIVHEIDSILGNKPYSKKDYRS
# [5] = biological target: Voltage-gated potassium channel subunit beta-2 (Rattus norvegicus) (UniProt P62483); experiment: enhancers of rat Kvbeta2 NADPH turnover – biochemical, NADPH fluorescence, primary screen (AID 623;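 active = NADPH fluorescence slope more negative than the mean of all samples by about 3 SD, 99.7% confidence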;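 note: fluorescence intensity change per second fitted from 20 to 320 s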); settings: Recombinant KvBeta, NADPH fluorescence decrease slope, 10 min; at 10 µM; stronger effect = lower value
# [6] = biological target: Muscarinic acetylcholine receptor M4 (Homo sapiens) (UniProt P08173); experiment: M4-linked GIRK flux change, two-sided – cell-based, HEK293 M4/GIRK, thallium flux, BTC-AM, M4 allosteric agonist project, primary screen (AID 625;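 active = fluorescence slope after compound addition differing from the mean of all tested samples at 99.7% confidence, mostly higher but some lower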;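 note: thallium influx through GIRK channels coupled to M4 in HEK293 cells with BTC-AM dye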); settings: at 10 µM, actives lie on both sides
# Chain of Muscarinic acetylcholine receptor M4 (Homo sapiens) (P08173 whole entry, looked up): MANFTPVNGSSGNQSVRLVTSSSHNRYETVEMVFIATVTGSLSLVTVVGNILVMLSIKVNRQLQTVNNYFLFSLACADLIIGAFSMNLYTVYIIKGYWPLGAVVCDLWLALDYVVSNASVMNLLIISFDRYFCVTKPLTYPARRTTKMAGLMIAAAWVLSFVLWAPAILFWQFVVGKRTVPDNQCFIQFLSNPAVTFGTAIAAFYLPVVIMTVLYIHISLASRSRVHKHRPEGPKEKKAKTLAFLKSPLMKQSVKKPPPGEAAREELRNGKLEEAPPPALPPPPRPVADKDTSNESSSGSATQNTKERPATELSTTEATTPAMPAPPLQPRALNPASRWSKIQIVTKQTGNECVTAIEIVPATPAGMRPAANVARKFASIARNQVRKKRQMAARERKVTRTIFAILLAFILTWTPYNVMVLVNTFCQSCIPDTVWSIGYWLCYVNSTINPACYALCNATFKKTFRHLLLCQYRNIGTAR
# How it was run: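 Material: HEK293 cells with M4 receptor and GIRK channels; Times: cells overnight at 37 °C, BTC-AM loading 1 h, reads 2 min total; Technique: kinetic BTC-AM fluorescence sampled at 1 Hz, 10 s pre-addition baseline; Read-out basis: slope over 15–24 s of trace normalized to starting intensity; Controls: carbachol positive, DMSO negative.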
# [7] = blockers of RIG-like receptor reporter activation – cell-based, Sendai virus stimulus, luciferase, 10K MLSCN set, TLR/RLR signaling modifier project, primary screen (AID 602276;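 active = inhibition at or above 50% at 10 µM; inactive = inhibition below 50%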;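 note: firefly luciferase from ISG56 promoter only with Renilla not read in this screen; 0% = Sendai virus plus DMSO and 100% = medium plus DMSO without virus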); settings: HEK293 RL24 IRF3 luciferase reporter, at 10 µM, stronger effect = higher value
# [8] = TLR3 IRF3 reporter activation blockers – cell-based, poly I:C stimulus, luciferase, 10K MLSCN set, primary screen (AID 602277;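 active = inhibition of the reporter signal at or above 50%; inactive = inhibition below 50%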); settings: HEK293-TLR3 RL24 IRF3 luciferase reporter, at 10 µM, stronger effect = higher value
SMILES,cell count [1],inhibition [1],inhibition of aggregation [2],nuclei count [2],inhibition [3],nuclei count [3],fluorescence slope [4],NADPH fluorescence slope [5],fluorescence slope [6],inhibition [7],inhibition [8]
Nc1nonc1-c1noc(CCCCCN2C(=O)c3ccccc3C2=O)n1,221,6.9% (inactive),-10.5% (inactive),91%,9.5% (inactive),88%,-0.522 (inactive),-2.2e-05 (inactive),0.00407 (inactive),-4.73% (inactive),-15.6% (inactive)
Cc1ccc(S(=O)(=O)Cc2ccc(C(=O)NCc3ccc4c(c3)OCO4)o2)cc1,592,-1.9% (inactive),-21.6% (inactive),86.7%,-16.5% (inactive),106%,-0.454 (inactive),-9.9e-06 (inactive),0.00504 (inactive),9.39% (inactive),14.2% (inactive)
CSc1cccc(NC(=O)C2CCN(S(C)(=O)=O)CC2)c1,248,3.5% (inactive),16.4% (inactive),80.7%,-296% (inactive),120%,-0.438 (inactive),3.2e-05 (inactive),0.00544 (inactive),13.5% (inactive),13.6% (inactive)
O=C(NCc1ccco1)c1noc2c1CCCCC2,245,1.3% (inactive),1.9% (inactive),103%,-32.5% (inactive),117%,-0.549 (inactive),-2.4e-05 (inactive),0.00608 (inactive),-4% (inactive),-51.6% (inactive)
CNC(=O)c1ccccc1NC(=O)c1c(O)c2c([nH]c1=O)CCCC2,433,16.6% (inactive),-9.3% (inactive),98.8%,-19.5% (inactive),108%,-0.47 (inactive),-5.8e-05 (inactive),0.00682 (inactive),4.16% (inactive),16.9% (inactive)
COCCN1C(=O)C(=O)/C(=C(/O)c2ccc(OC(C)C)cc2)C1c1cccnc1 (stereo not given),644,-4.7% (inactive),-7.9% (inactive),116%,19.8% (inactive),104%,-0.422 (inactive),-1.5e-05 (inactive),0.00536 (inactive),17.3% (inactive),19.8% (inactive)
COc1cccc(C(=O)Nc2cccc(C(=O)N3CCOCC3)c2)c1,354,1.6% (inactive),0.9% (inactive),76%,-121% (inactive),95%,-0.564 (inactive),-3.3e-05 (inactive),0.00825 (inactive),3.67% (inactive),1.87% (inactive)
CCOC(=O)CN1C2=NCCN2c2ccccc21,428,3.8% (inactive),-1.1% (inactive),76.3%,-107% (inactive),125%,-0.605 (inactive),-8.6e-06 (inactive),0.00469 (inactive),13.8% (inactive),18.8% (inactive)
CC1C(O)=C(c2nc3ccccc3[nH]2)C(=N)N1c1ccccc1 (stereo not given),331,2.2% (inactive),-12.9% (inactive),103%,-1.7% (inactive),104%,-0.482 (inactive),-2.5e-05 (inactive),0.00621 (inactive),-3.95% (inactive),-41% (inactive)
CCOC(=O)c1ccc(Oc2nc(NC)nc(OC)n2)cc1,635,6.8% (inactive),-13.2% (inactive),98.2%,-41.5% (inactive),110%,-0.295 (inactive),-1.6e-06 (inactive),0.00677 (inactive),-7.27% (inactive),18.3% (inactive)
CCOC(=O)c1[nH]c2ccccc2c1NC(=O)c1ccco1,671,-8.6% (inactive),4.2% (inactive),87.8%,52.3% (inactive),102%,-0.332 (inactive),-6.5e-05 (inactive),0.00748 (inactive),17.1% (inactive),21.7% (inactive)
COc1ccccc1-c1cc(C(=O)NCCCn2ccnc2)no1,459,-15.2% (inactive),-15.7% (inactive),106%,49.5% (inactive),90%,-0.291 (inactive),-2.7e-05 (inactive),0.00777 (inactive),5.02% (inactive),36% (inactive)
Cn1c(Cc2cccs2)nnc1SCC(=O)N1CCc2ccccc21,369,-1.8% (inactive),14.1% (inactive),93.4%,-67.8% (inactive),93.3%,-0.479 (inactive),-6.1e-05 (inactive),0.00472 (inactive),8.51% (inactive),16.5% (inactive)
CC(NC(=O)c1ccc(F)cc1)C(c1cccs1)N1CCN(C)CC1 (stereo not given),466,-7.5% (inactive),-8.9% (inactive),93.6%,23% (inactive),92.2%,-0.424 (inactive),-5e-05 (inactive),0.00581 (inactive),5.9% (inactive),15.9% (inactive)
Cc1ccccc1C(=O)N1CCC(C(=O)Nc2ccc(S(=O)(=O)N3CCCC3)cc2)CC1,186,6.1% (inactive),-11% (inactive),105%,12.2% (inactive),97.5%,-0.566 (inactive),-3.8e-05 (inactive),0.0067 (inactive),8.84% (inactive),16.9% (inactive)
CCOc1ccc(C2/C(=C(/O)c3ccccc3)C(=O)C(=O)N2CCCN(C)C)cc1OC (stereo not given),411,-1.1% (inactive),-13.7% (inactive),102%,-29.6% (inactive),92.2%,-0.446 (inactive),-4.1e-05 (inactive),0.00491 (inactive),19.2% (inactive),15.1% (inactive)
Cn1cc(C(=O)NC2CCCCCCC2)c(=O)c2cc(S(=O)(=O)N3CCCC3)ccc21,614,3.5% (inactive),8.6% (inactive),109%,-3.4% (inactive),106%,-0.319 (inactive),-4.1e-05 (inactive),0.00744 (inactive),10.2% (inactive),24.5% (inactive)
Cc1ccc2nsnc2c1S(=O)(=O)N1CCN(Cc2ccc3c(c2)OCO3)CC1,486,-13.1% (inactive),-11.5% (inactive),108%,-9.8% (inactive),83.9%,-0.468 (inactive),-4.9e-05 (inactive),0.00415 (inactive),12.5% (inactive),27.7% (inactive)
COc1ccc(C(=O)NCCn2ccc3ccccc32)cc1,238,7.3% (inactive),25.9% (inactive),104%,-36.9% (inactive),95%,-0.386 (inactive),-5.6e-06 (inactive),0.008 (inactive),5.56% (inactive),-49.2% (inactive)
O=C1c2oc3ccccc3c(=O)c2C(c2ccccn2)N1Cc1ccccc1 (stereo not given),440,-8.7% (inactive),1.8% (inactive),106%,-49.4% (inactive),125%,-0.563 (inactive),-9.3e-06 (inactive),0.00477 (inactive),-16.4% (inactive),-22.3% (inactive)
